# Compound activity deposited in PubChem BioAssay by several laboratories.
# The entries come from a sample that favours hits as a whole.
# Lmaj promast – reduces viability of Leishmania major promastigotes. resazurin fluorescence viability. inhibition, % at 10 µM. hit rate 9% among 200,000. AID 1063; in the data active = inhibition above about 50%;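 note: promastigotes grown with compound for 44 hours at 28 °C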
# UPR XBP1 act – adaptive UPR (XBP1) activation; AID 463104; CHO-XBP1 luciferase reporter, IRE1-XBP1 UPR activation, luminescence; percent of tunicamycin response, DMSO as zero; activation, % at 20 µM; hit rate 0.33% among 330,000;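 active = versus positive control, 20 µM dose yields 30% or more activation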;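 note: 100% = tunicamycin at 10 µg/mL and 0% = DMSO only wells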
#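 Material: CHO-XBP1 cells stably carrying IRE1-XBP1-driven luciferase reporter / Amount: 1000 cells per well / Compound: 20 µM, 1% DMSO / Times: 6 h treatment, 37 °C / Detection: luciferase luminescence / Measure: % activation of reporter signal versus tunicamycin and DMSO controls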
# Dynein cargo inh – blocks dynein driven cargo transport along microtubules; AID 1381; z-score, hits read low; hit rate 0.47% among 220,000; 3617.4 mouse cells, GR-EGFP nuclear translocation imaging; test concentration mostly 20 µM; stimulated with dexamethasone, 1 µM; stronger effect = lower value;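 active = plate z-score of nuclear minus cytoplasmic receptor signal below a set negative limit, without overly bright fluorescence or cell loss, cut at about -3.5 in these data, passing the limit was not always enough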;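 note: z-score of nuclear minus cytoplasmic ring GR-EGFP intensity difference per well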
#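 Also added – dexamethasone, 1.0 µM final · Buffer or medium – tet-free, stripped-serum medium · Schedule – induction 48 h, compound 1 h, agonist 30 min · Detection – formaldehyde fixation, Hoechst nuclear stain, 10x automated fluorescence imaging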
# T cruzi inh – blocks replication of Trypanosoma cruzi. T. cruzi beta-gal in NIH3T3, luminescence, 90 h. hit rate 1.4% among 300,000. inhibition, % (test concentration not listed);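 active = mean inhibition across valid replicates above about 55%, limit read from the data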;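 note: signal also drops with host cell toxicity which is not excluded here; 0% = plate median of DMSO wells and 100% = zero luminescence signal; higher percent means less beta-gal luminescence so fewer parasites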
#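 Read-out: Parasite load inhibition, % | Test system: Mouse NIH/3T3 fibroblasts infected with β-gal-expressing T. cruzi Tulahuen C4 | Amount: 5,000 cells/well | Medium: DMEM, 2% fetal bovine serum | Signal: GalScreen β-gal luminescence, detergent lysis, 60 min | Timing: 3 h attach, ≥90 h co-culture | Also added: Tulahuen C4 trypomastigotes, 5000/well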
# CHOP UPR activ – apoptotic UPR (CHOP) activation. CHO-CHOP luciferase reporter, luminescence; percent of tunicamycin response over DMSO baseline. activation, % at 10 µM. hit rate 0.34% among 330,000;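 active = at 10 µM dose, activation of 40% or more, normalized to positive control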;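 note: 100% = tunicamycin at 10 µg/mL and 0% = DMSO alone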
#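 Test system: CHO CHOP reporter cells. Input: 500 CHO-CHOP cells per well. Medium: F12 with 10% FBS. Technique: luciferase luminescence. Measure: percent activation relative to tunicamycin control. Dosing: 10 µM compound, 0.5% DMSO. Timing: 16-18 h cell attachment, then 6 h compound exposure, 37 °C.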
# CHOP inh – blocks CHOP induction under ER stress; inhibition, % at 10 µM; CHO-K1 CHOP-promoter luciferase, tunicamycin-induced, 15-18 h; hit rate 3.8% among 220,000;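 active = compounds that reduced the stress-induced luciferase reporter signal by more than about 70% of percent inhibition, limit read from the data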;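 note: 0% = tunicamycin plus vehicle and 100% = wells without tunicamycin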
# * marks the source's active call; other numbers are inactive results; . = no result given.
SMILES,Lmaj promast,UPR XBP1 act,Dynein cargo inh,T cruzi inh,CHOP UPR activ,CHOP inh
CC(C)(C)c1ccc(-c2cc(C(=O)NNC(=O)Nc3ccccc3)c3ccccc3n2)cc1,9,1,0.16,0,4,94*
CN(C(=O)CN1CCN(c2cnn(-c3ccccc3)c(=O)c2Cl)CC1)C1CCS(=O)(=O)C1 (stereo not drawn),.,-3,.,.,1,.
O=C(CCSc1ccc(Cl)cc1)N1CCN(c2ccc(O)cc2)CC1,.,-1,0.091,63*,3,30
CCOC(=O)c1cnn2c(C(F)(F)F)cc(-c3ccccc3)nc12,-5,2,0.65,-4,-2,21
COc1ccc2[nH]c(C(=O)O)c(NS(=O)(=O)c3ccc(C)cc3C)c2c1,.,-1,.,2,1,.
COc1ccc(S(=O)(=O)Nc2ccc3c(c2)C(=O)N([C@@H](C)CO)C[C@H](C)[C@H](CN(C)S(=O)(=O)c2ccc(F)cc2)O3)cc1,.,-1,.,.,3,.
O=C(NCc1ccco1)c1ccc(S(=O)(=O)N2CCCc3ccccc32)cc1,64*,-4,-0.23,45,-1,-13
N#CCCN(C(=O)c1ccc2c(=O)n3c(nc2c1)CCCCC3)c1ccccc1,.,0,.,-8,1,.
Cc1ccccc1CN1CCc2c(OCC(=O)N3CCCc4ccccc43)cccc2C1=O,96*,.,0.24,7,.,17
CCCCOC(=O)C1=C(C)Nc2nnnn2C1c1ccc(OC)c(OC)c1OC (stereo not drawn),94*,1,0.76,-4,-1,16
Cc1nn(C)c(C(=O)NNC(=O)NC2CCCCC2)c1Cl,.,-3,.,-2,0,.
Cc1ccc2cc(CN(c3ccccc3)S(=O)(=O)c3ccccc3)c(=O)[nH]c2c1,.,-2,-0.35,4,3,10
CC(=O)Nc1ccc(SC[C@H](Cc2ccccc2)N2CC[C@@H](C(C)(C)C)CCC2=O)cc1,.,-2,.,.,-2,.
COc1ccc(-c2[nH]ncc2/C=N/NC(=O)c2ccncc2)c(OC)c1,.,-3,.,-12,0,.
CCOc1cc(C(=O)OC(C(=O)NC(=O)NC)c2ccccc2)ccc1OCC(=O)N1CCOCC1 (stereo not drawn),.,-2,.,.,0,.
CC1CCCCN1C(=O)N[C@@H](Cc1ccccc1)C(=O)O (stereo partly drawn),51*,-1,-0.89,6,-1,32
CCOC(=O)c1cnc2c(C(=O)OC)cccc2c1NCc1ccco1,51*,1,1.9,.,0,1
C[C@H](C[C@H](O)[C@H]1OC1(C)C)C1=C2C[C@H](O)C3[C@@]4(C)CCC(=O)C(C)(C)C4CC[C@]3(C)[C@@]2(C)CC1 (stereo partly drawn),.,2,.,.,2,.
CCOc1ccc(CSC2=NCCN2)cc1Cl,22,0,1.2,57*,-1,62
CCOC(=O)/C=C/C(=O)Nc1nccs1,3,-4,-0.0068,-16,8,-12
CCN(CC)c1ccc(NC(=O)CN2CCN(c3ccc(F)cc3)CC2)cc1,72*,0,-0.062,15,0,61
CCCn1c(NCc2ccccc2NS(=O)(=O)c2ccc(C)cc2)nc2ccccc21,96*,-3,-1.1,43,-2,46
COc1ccc(OC)c(Nc2nc(-c3sc(N)nc3C)cs2)c1,-5,6,-0.38,-1,1,22
O=Nc1c(O)[nH]c2ccc(F)cc12,-4,-1,-3.4,0,-3,-3
CN1CCN(c2ccc(Nc3ccnc4cc(Cl)ccc34)cc2)CC1,.,-3,.,60*,1,.
SMILES,Lmaj promast,UPR XBP1 act,Dynein cargo inh,T cruzi inh,CHOP UPR activ,CHOP inh
C=CCn1c(=O)/c(=C2/Sc3ccccc3N2CC)s/c1=C1/C(=O)NN=C1C,97*,-1,-0.37,52,0,7
N/C(=N\OC(=O)c1ccccc1)c1ccccn1,-5,-7,-0.03,-15,-10,86*
O=C(Nc1cccn(Cc2ccc(F)cc2)c1=O)NC1CCCCC1,83*,1,0.58,7,2,32
N#Cc1c(-c2ccccc2)cc(-c2ccccc2)nc1SCc1nnc(-c2ccccc2)o1,60*,0,-0.33,32,-1,-18
CC12CCC(=O)N1C(C(=O)NNC(=O)COc1ccc(Br)cc1)CS2 (stereo not drawn),.,0,.,17,0,.
CC(=O)c1ccc2noc(-c3ccc(F)cc3)c2c1,-6,-2,-0.84,10,0,22
CC(=O)Nc1ccc(-c2csc(Nc3ccc(Cl)cn3)n2)cc1,59*,10,0.76,28,6,-9
COc1cccc(Cn2nnc(C(=O)Nc3cc(Cl)ccc3OC)c2N)c1,-6,13,-0.59,-6,-2,53
Cc1ccsc1/C=C1\CCc2ccccc2C1=O,-6,-4,-1.1,-4,-5,77*
Cc1ccc2sc(N(CCCN(C)C)C(=O)CCS(=O)(=O)c3ccccc3)nc2c1C,.,-9,.,63*,-10,.
CCn1c2ccccc2c2cc(NC(=O)CSc3nnc(-c4cccc(Cl)c4)o3)ccc21,89*,9,-0.16,6,0,31
CN(C)S(=O)(=O)c1ccc(N2CCCC2)c(C(=O)NCC2COc3ccccc3O2)c1 (stereo not drawn),.,1,.,2,-1,.
O=C(COc1cc2oc(=O)c3c(c2cc1Cl)CCC3)NCCCn1ccnc1,.,-4,.,12,1,.
Cc1ccc(CN(C)C(=O)CSc2nnc3n2CCCCC3)c(C)c1,.,-1,.,.,2,.
S=c1[nH]nc(-c2ccc3ccccc3n2)n1-c1ccccc1Cl,52*,.,0.28,3,.,10
COc1cccc(-n2c(CN3CCN(c4cccc(C)c4)C(C)C3)nc3ccc([N+](=O)[O-])cc3c2=O)c1 (stereo not drawn),66*,-2,-0.16,59*,1,22
OCCN1CCN(Cc2cc(Cl)c3cccnc3c2O)CC1,100*,-1,-1.1,-11,-2,-36
CC1=CC(C)(C)N2C(=O)C(=Nc3ccc(O)cc3)c3cccc1c32,.,4,-0.56,12,-1,7
COC(=O)Cc1ccc(NC(=S)Nc2ccccn2)cc1,0,-5,0.22,-18,3,73*
Cc1ccccc1CC1(CO)CCCN(C(=O)CCC(=O)c2ccccc2)C1 (stereo not drawn),4,1,-0.79,3,0,5
C=CCc1ccc(OCC(O)CN2CCCCC2)c(OC)c1 (stereo not drawn),78*,-1,-0.46,-14,0,2
CN(C)CCCNC(=O)c1ccc(-c2ccccc2)cc1,86*,0,-0.33,41,2,3
O=C(Nc1ccc(C(=O)Nc2ccccc2Cl)cc1)c1cccnc1,.,-3,.,.,-1,.
C=CCc1ccccc1OCC(O)CN1CCN(c2ccccc2F)CC1 (stereo not drawn),69*,-1,-0.3,6,-4,78*
COc1cc(/C=C(\C#N)c2nc3ccccc3[nH]2)ccc1OC(=O)c1ccco1,13,17,1.1,13,7,27
